≈ marks a conversion by molar mass, not a printed value. Entries after “also recorded” stand apart in the source; their conditions may differ. Where two headings read alike, the source gives them in different places.
Assays:
[1] = system: L. donovani promastigotes; details: at 100 μg/mL; cited from earlier work
Murine macrophages = experiment: Toxicity towards murine macrophages; type: cell-based; details: for IC50: read-out: Murine macrophages (IC50)
[2] = system: Leishmania donovani promastigotes; experiment: Antiprotozoal activity; type: cell-based; details: for EC50: read-out: L. donovani promastigotes (EC50)
[3] = system: Leishmania donovani promastigotes; details: earlier work; cited from earlier work
[4] = target: Leishmania DNA topoisomerase IB enzyme (LdTopIB) (Leishmania donovani, UniProt A0A3Q8IHS4+Q8WQM6); experiment: Inhibition of the relaxation activity of recombinant LdTopIB; type: biochemical; details: plasmid DNA relaxation assay
Procedure, shortened: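 One unit of recombinant Leishmania donovani TopIB was incubated with negatively supercoiled pHOT plasmid DNA for 30 min at 37 °C, with test compound at 3.1–150 or 3.125–100 µM. A DMSO lane served as control. Reactions were stopped with 1% SDS plus 6.1 µg proteinase K. Products were separated on agarose gel and stained with ethidium bromide to score supercoiled, nicked and relaxed topoisomer bands.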

human TopIB (hTopIB) = experiment: Inhibition of the relaxation activity of human TopIB; type: biochemical; details: 3.125−100 μM acid 1, 30 min at 37°C
Procedure, shortened: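 Human TopIB relaxed supercoiled pHOT plasmid DNA alongside recombinant LdTopIB, with test compound at 3.125–100 µM and a DMSO vehicle lane. Reactions stopped with 1% SDS plus 6.1 µg proteinase K. Products resolved on agarose gel and stained with ethidium bromide. Supercoiled, nicked and relaxed topoisomer bands scored against a DNA-only lane (0.2 µg plasmid).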

L. donovani = details: cited from earlier work

Row | EC50 [2] | SMILES | Effect on motility of L. donovani promastigotes [1] | IC50 (Murine macrophages) | Effectiveness against L. donovani promastigotes (in words) [2] | further results
1 |  | CCCCCCCCCCCC(=O)O [n-dodecanoic acid] | inhibited the motility |  |  | 
2 |  | CCCCCCCCCCCCCCCCOP(=O)([O-])OCC[N+](C)(C)C [miltefosine] |  |  |  | IC50 (Murine macrophages; Mus musculus, Macrophage): 1.9 ± 0.4 µM; EC50 ([2]; Leishmania donovani): 0.8 ± 0.1 µM
3 |  | CCCCCCCCCC(=O)O [n-decanoic acid] | inhibited the motility |  |  | 
4 |  | CCCCCCCCCCCCCCCCCCCC(=O)O [n-eicosanoic acid] |  |  |  | Effectiveness towards L. donovani promastigotes (in words) [3]: not effective at all
5 | > 100 µM | CCCCCCCCCC/C=C\CCCCC(=O)O [6Z-heptadecenoic, 6Z-heptadecenoic acid] |  | 44.4 ± 1.6 µM | not effective against L. donovani promastigotes | 
6 | > 1000 µM | CCCCCCCCCCCCCCCC(OC)C(=O)O (racemic) [Acid 3, (±)-2-methoxyheptadecanoic acid] |  | > 1000 µM | not effective at all against the parasite | Inhibition of LdTopIB (in words) [4]: did not inhibit LdTopIB; also recorded: do not inhibit the enzyme; also recorded: not inhibiting the enzyme
7 |  | CCCCCCCCCCCCCCCC(=O)O [n-hexadecanoic acid] | inhibited the motility |  |  | 
8 | 404 ± 11.9 µM | CCCCCCCCCC/C=C\CCCC(OC)C(=O)O (racemic) [Acid 1, (±)-2-methoxy-6Z-heptadecenoic acid] |  | 484 ± 15.8 µM | not effective against L. donovani promastigotes | Inhibition of LdTopIB (in words) [4]: able to inhibit LdTopIB; Inhibition of hTopIB (in words) (human TopIB (hTopIB)): not effective against hTopIB
9 | 74 ± 17.1 µM | CCCCCCCCCCC#CCCCC(OC)C(=O)O (racemic) [Acid 2, (±)-2-methoxy-6-heptadecynoic acid] |  | > 700 µM |  | Inhibition of LdTopIB (in words) [4]: inhibit LdTopIB; Toxicity towards murine macrophages (in words) (Murine macrophages): did not display toxicity towards murine macrophages
10 |  | CCCCCCCCCCC#CCCCCC(=O)O [6-heptadecynoic, 6-heptadecynoic acid] |  |  |  | Toxicity towards murine macrophages (in words) (Murine macrophages): considerable toxicity towards murine macrophages; IC50 (Murine macrophages; Mus musculus, Macrophage): 21.3 ± 0.9 µM; EC50 ([2]; Leishmania donovani): 25.1 ± 1.4 µM
11 |  | CCCCCCCC/C=C\CCCCCCCC(=O)O [oleic acid] | no effect |  |  | MIC against L. donovani (L. donovani): 90 µM (≈ 25.4 µg/mL)
12 |  | CCCCCCCCCCCCCCCCCC(=O)O [n-octadecanoic acid] |  |  |  | MIC against L. donovani (L. donovani): 1390 µM (≈ 395 µg/mL)
13 | > 100 µM | CCCCCCCCCCCCCCCCC(=O)O [n-heptadecanoic, n-heptadecanoic acid] |  | 52.6 ± 7.5 µM | not effective at all against the parasite | Effectiveness towards L. donovani promastigotes (in words) [3]: not effective at all

— article PMC3483880 (Pure and applied chemistry. Chimie pure et appliquee, 2012)
